Assay [1] relates to HeLa. Briefly: Inhibitory concentration in HeLa cells. Format: functional, cell-based. The conditions noted are these: Homo sapiens. The method, boiled down: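 HeLa viability assay. Low-passage HeLa (passage 10–20) treated with compounds at 0, 1, 3, 10 and 100 µM; viability read out. Values given as mean with standard deviation, n = 4.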
The test system of assay [2] is ZR-75-1. Description: Inhibitory concentration in ZR-75-1 cells. Format: functional, cell-based. The conditions noted are these: Homo sapiens. The method, boiled down: (§1)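 XTT viability: MCF7 grown in DMEM/10% FBS with 10^-10 M insulin, 1 mM pyruvate, glutamine; ZR75-1 in RPMI/10% FBS with HEPES, 1 mM pyruvate, glutamine. 1000 cells/well seeded in triplicate, compounds at final 0, 1, 10 and 100 µM for 3 days. Then XTT (1 mg/mL) with 0.025 mM PMS added for 4 h. OD450 read, blank wells subtracted.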

Assay [3] concerns MCF7S. Briefly: Inhibitory concentration in MCF-7 cells. Format: functional, cell-based. Conditions: Homo sapiens. In a few lines: as §1
Assay [4] addresses Bcl-2-like protein 1 (Homo sapiens, UniProt Q07817). Description: Inhibitory concentration against Bcl-xl.

Bcl-2-like protein 1, sequence (Q07817 whole entry): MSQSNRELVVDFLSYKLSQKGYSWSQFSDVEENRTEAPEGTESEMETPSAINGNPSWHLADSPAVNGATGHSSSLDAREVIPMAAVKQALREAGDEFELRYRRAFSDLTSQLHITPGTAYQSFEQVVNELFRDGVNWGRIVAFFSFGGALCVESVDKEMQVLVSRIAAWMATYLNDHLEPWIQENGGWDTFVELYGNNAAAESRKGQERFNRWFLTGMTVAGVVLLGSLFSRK

For `COc1c(O)cc2cccc(OC)c(=O)c2c1OC`, in assay [1], the IC50 – broadly, the concentration at which inhibition is half-maximal – is more than 100 µM.
Consider `COc1cc2cccc(OC)c(=O)c2c(OC)c1OC`, for which the concentration for half-maximal inhibition (IC50) in assay [1] is more than 100 µM.
On to `CCOC(=O)c1cc(O)c(=O)c2cc(O)c(O)cc2c1`, for which the half-maximal inhibitory concentration (IC50) in assay [1] came out at 51.5 µM; in assay [2], 50 µM.
With `COC(=O)c1cc(O)c(=O)c2cc(O)c(O)cc2c1`, the IC50 in assay [1] was 30 µM.
Compound `O=C(O)c1cc(O)c(=O)c2cc(O)c(O)cc2c1` showed an IC50 in assay [1] of 22.9 µM.
On to `Cc1cc2c(C(C)C)c(O)c(O)c(C=O)c2c(O)c1-c1c(C)cc2c(C(C)C)c(O)c(O)c(C=O)c2c1O` [GOSSYPOL], for which the IC50 in assay [3] was found to be 13.2 µM; in assay [2] it was 8.4 µM; in assay [4] it was 500 nM.
In turn, `O=c1c(O)cccc2cc(O)c(O)c(O)c12` [PURPUROGALLIN] displayed a concentration for half-maximal inhibition (IC50) in assay [1] of 6.5 µM.

Values taken from ChEMBL document CHEMBL1144902, “Discovery, characterization, and structure-activity relationships studies of proapoptotic polyphenols targeting B-cell lymphocyte/leukemia-2 proteins” (J Med Chem, 2003).
